The values that follow come from PubChem BioAssay AID2052 (NMMLSC, 2009).

The whole screen tested about 330,000 compounds, of which about 220 (0.067%) were called active.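 The calls were made as follows: active = response, share of CD8 T cells binding vesicles, and their 90th percentile fluorescence all below set limits (cut at about 80% in these data, passing the limit was not always enough); inactive = the rest, inconclusive results apart.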 What follows is part of a selection rich in actives, with near analogues and random picks from the rest. Non-standard residues stand in square brackets, D forms with d. Residues, ends and D or L forms follow the SMILES beside them. ξ: configuration not given here. ξV = CC(C)C(N)C(=O)O

The assay in a line: modulators of CD8 T cell-vesicle binding, primary screen, mouse 2C CD8+ T cells, flow cytometry (AID 2052).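 As to double positive events: binding gate set so that unloaded-vesicle control wells show 10% double positive cells.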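 As to response (vesicle binding): values below 100% mean blocked vesicle binding to the CD8+ T cells.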 The note with it: 2C CD8+ T cell-vesicle binding, at 7 µM, stronger effect = lower value; double positive events: measured here: CD8+ vesicle-bound cell fraction. A digest of the protocol:
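Also added: QL9-peptide-loaded Drosophila micro-vesicles bearing Ld, ICAM-1 and B7-1; Test system: purified 2C TCR transgenic mouse naive CD8+ T cells; Measured by: cytometric PE anti-B7-1 and Alexa647 anti-CD8 signals after 1% paraformaldehyde fixation; Timing: binding step 1.5 h, 37 °C, antibody labelling 20 min, ice.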
Regarding `Nn1c(SCC(=O)Nc2nccs2)nncc1=O`, the double positive events is 30.5% and the response (vesicle binding) is 224% (inactive).
For `Cc1oc2c(F)c(F)c(F)c(F)c2c1S(=O)(=O)Nc1cccc(C(F)(F)F)c1` the same measures were 13.2% and 170% (inactive).
On the same counts, the results for `OCC(CO)(CO)NCc1ccc(-c2ccccc2)cc1` are 35.7% and 0% (inactive).
Take `COc1ccccc1OCCn1c(SCC(N)=O)nc2ccccc21`: the double positive events worked out at 16% and the response (vesicle binding) is 348% (inactive).
On the same counts, the results for `CN(CCc1cnn(C)c1)Cc1cn(C)nc1-c1ccccc1F` are 31.2% and 291% (inactive).
`CN(C)N=Nc1ccc2nc[nH]c2c1`: the double positive events was 13.7% and the response (vesicle binding) is 692% (inactive).
For `Cc1ccc(C)c2[nH]c(=O)c(CCNC(=O)CC(C)C)cc12` the same measures were 38.5% and 832% (inactive).
With `Cc1cc(Br)ccc1NC(=O)CN(C)C(=O)CN1C(=O)NC2(CCCC2)C1=O`, the double positive events worked out at 8.3% and the response (vesicle binding) is 215% (inactive).
For `Cc1cc(C)cc(NC(=O)NC2CCN(CC(=O)Nc3cccc(Cl)c3C)CC2)c1` the same measures were 43.5% and 437% (inactive).
On the same counts, the results for `Cc1cc(C)c(S(=O)(=O)c2cc(F)ccc2C)c(=O)[nH]1` are 44.2% and 185% (inactive).
On the same counts, the results for `CCCn1cc(S(=O)(=O)c2ccc(C)cc2)c(=O)c2cc(OCC)ccc21` are 38.4% and 435% (inactive).
For `COc1cc(OC)c(-n2cc(-c3ccc(Cl)cc3)[nH]c2=O)cc1Cl`, the double positive events was determined as 39.5% and the response (vesicle binding) was 546% (inactive).
For `CCCCn1c(N)c(N2CCOCC2)c(=O)n(CC(=O)NCCc2ccccc2)c1=O` the same measures were 52.1% and 370% (inactive).
For `CC(=O)c1cccc(NC(=O)CN2C(=O)c3cccnc3Oc3ccc(Cl)cc32)c1` the same measures were 54.8% and 668% (inactive).
Take `CCc1nnc(NC(=O)CSc2nc(SC)ns2)s1`: the double positive events is 35.8% and the response (vesicle binding) was 236% (inactive).
Consider `Cc1ccc(N2CC(C(=O)NCCS(=O)(=O)N3CCN(c4ccccc4)CC3)CC2=O)cc1` (stereo not given), for which the double positive events is 11% and the response (vesicle binding) was 383% (inactive).
For `CCOc1ccc2[nH]c(=O)c(C(c3nnnn3CCOC)N3CCOCC3)cc2c1` (stereo not given) the same measures were 11.4% and 261% (inactive).
In the case of `O=C(c1ccco1)N1CCN(C(=O)C2c3ccccc3Oc3ccccc32)CC1`, the double positive events was 0% and the response (vesicle binding) is 0% (active).
For `O=C(CSc1ccc(-c2ccccn2)nn1)Nc1ccccc1` the same measures were 12.5% and 157% (inactive).
For `CC(Oc1ccccc1)C(=O)Nc1c2c(nn1-c1ccccc1)CS(=O)C2` (stereo not given) the same measures were 7.9% and 237% (inactive).
On the same counts, the results for `COP1(=O)C[C@@H](O)[C@@H](O)[C@@H](COCc2ccccc2)O1` (stereo not given in full) are 21.9% and 504% (inactive).
For the compound `O=C1C(=O)N(CCN2CCOCC2)C(c2cccc(Cl)c2)/C1=C(/O)c1ccc2c(c1)OCO2` (stereo not given), the double positive events is 10.1% and the response (vesicle binding) was 653% (inactive).
As to `O=C(COC(=O)Cc1c[nH]c2ccccc12)NCCc1ccccc1`, the double positive events was 19.5% and the response (vesicle binding) was 241% (inactive).
Turning to `CCOc1ccc(S(=O)(=O)NCc2ccc3c(c2)OCO3)cc1C`, the double positive events turned out to be 23.9% and the response (vesicle binding) was 381% (inactive).
Consider `COCc1cc(C)n(CC(=O)NCC2CCCO2)c(=O)c1C#N` (stereo not given), for which the double positive events was determined as 19.7% and the response (vesicle binding) is 237% (inactive).
On the same counts, the results for `CC1(C)C2CC=C(/C=N/NC(=O)C3CC3)C1C2` (stereo not given) are 55.1% and 548% (inactive).
For `CCN(CC(=O)Nc1c(F)cccc1F)C(=O)CN1c2cccc3cccc(c23)S1(=O)=O` the same measures were 43.4% and 247% (inactive).
On the same counts, the results for `COC(=O)C1=CO[C@@H](O[C@@H]2O[C@H](CO)[C@@H](O)[C@H](O)[C@H]2O)C2C1C[C@H](O)[C@@H]2C` (stereo not given in full) are 33.1% and 220% (inactive).
On to `CCCCOc1ccc(NC(=O)CSCC(=O)OCC)cc1`, for which the double positive events came to 29.6% and the response (vesicle binding) was 186% (inactive).
Take `CCCCCCCC(=O)OC(CN1CCCCCC1)CN1CCCC1=O` (stereo not given): the double positive events is 16.5% and the response (vesicle binding) was 372% (inactive).
`COCCN1C2=C(COC(C)(C)C2)C(=S)NC1c1ccccc1` (stereo not given): the double positive events stood at 26.4% and the response (vesicle binding) was 676% (inactive).
On the same counts, the results for `CCCn1nnnc1NCc1ccc(OC)cc1` are 56.3% and 308% (inactive).
Consider `Cc1nc2ccc(C(=O)N(C)CC3CCCN(CCc4ccc(Cl)cc4)C3)cc2[nH]1` (stereo not given), for which the double positive events was 20.7% and the response (vesicle binding) is 442% (inactive).
For `Nc1ccc(OCC(O)C[n+]2ccc(CCS(=O)(=O)[O-])cc2)cc1` (stereo not given) the same measures were 20.9% and 319% (inactive).
Turning to `CCOC(=O)N1CCN(S(=O)(=O)c2ccc3c(c2)C(C)C(=O)N3)CC1` (stereo not given), the double positive events was found to be 29.9% and the response (vesicle binding) is 289% (inactive).
For `O=C(NCc1ccc2c(c1)OCO2)c1cc2c(s1)CS(=O)(=O)C2` the same measures were 37.5% and 576% (inactive).
As to `Cc1c(NC(=S)NC(=O)CCc2ccccc2)c(=O)n(-c2ccccc2)n1C`, the double positive events came out at 1.1% and the response (vesicle binding) was 17.6% (active).
On the same counts, the results for `O=C(NCc1cccnc1)c1ccccc1NC(=O)c1c(F)cccc1F` are 21.9% and 104% (inactive).
For `CC(=O)NC(C(=O)NCC(N)=O)C(C)C` (stereo not given) (Ac-[ξV]-Gly-NH2) the same measures were 32.4% and 396% (inactive).
With `CC(=O)Nc1ccc(NC(=O)CSC2=NS(=O)(=O)c3ccccc3N2)cc1`, the double positive events was determined as 46.2% and the response (vesicle binding) was 285% (inactive).
On the same counts, the results for `CSc1ccccc1C(=O)OCC(=O)N1CCN(C(C)=O)CC1` are 34.9% and 823% (inactive).
On the same counts, the results for `CCOC(=O)C1CCN(C(=O)C2(NC(=O)Nc3cccc(F)c3)CCCCC2)CC1` are 36.4% and 360% (inactive).
On the same counts, the results for `O=C(NN1C(=O)C2C3C=CC(C3)C2C1=O)c1ccco1` (stereo not given) are 43% and 570% (inactive).
Regarding `O=C(CCc1nnc2ccc(NCc3ccco3)nn12)Nc1cc(F)ccc1F`, the double positive events is 36.4% and the response (vesicle binding) is 186% (inactive).
For `C=CC[C@@H](CC(=O)N[C@@H](CO)Cc1ccccc1)C(=O)NCCOC(=O)[C@@H](CC=C)CC(=O)OC(C)(C)C` the same measures were 13.7% and 321% (inactive).
In the case of `O=C(CC1Oc2ccccc2NC1=O)NCCCN1CCN(Cc2ccccc2)CC1` (stereo not given), the double positive events came to 40.4% and the response (vesicle binding) is 363% (inactive).
For `CC(/C=C/C1(O)C(C)CC(=O)CC1(C)C)OC1OC(CO)C(O)C(O)C1O` (stereo not given) the same measures were 38.7% and 185% (inactive).
On the same counts, the results for `CCSc1nnc(SCC(=O)NNC(=O)c2ccccc2F)s1` are 59.2% and 194% (inactive).
On the same counts, the results for `O=C1C=C(NCCNc2c(F)c(F)c(CO)c(F)c2F)CCC1` are 42.6% and 169% (inactive).
Turning to `Cn1nc(C(F)(F)F)c2cc(NC(=O)OCC(C)(C)C)sc21`, the double positive events is 43.1% and the response (vesicle binding) is 197% (inactive).
